According to ChEMBL document CHEMBL1136799, “Design and synthesis of pyrrolidine-5,5'-trans-lactams (5-oxo-hexahydropyrrolo[3,2-b]pyrroles) as novel mechanism-based inhibitors of human cytomegalovirus protease. 4. Antiviral activity and plasma stability” (J Med Chem, 2003):

How the values were obtained:
[1] = biological target: T1, Capsid scaffolding protein (Human cytomegalovirus (strain AD169) (HHV-5) (Human herpesvirus 5), UniProt P16753); assay: Potency against human cytomegalovirus protease in HCMV pNA assay; design: species or system Human herpesvirus 5 strain AD169
T1 sequence (P16753 whole entry): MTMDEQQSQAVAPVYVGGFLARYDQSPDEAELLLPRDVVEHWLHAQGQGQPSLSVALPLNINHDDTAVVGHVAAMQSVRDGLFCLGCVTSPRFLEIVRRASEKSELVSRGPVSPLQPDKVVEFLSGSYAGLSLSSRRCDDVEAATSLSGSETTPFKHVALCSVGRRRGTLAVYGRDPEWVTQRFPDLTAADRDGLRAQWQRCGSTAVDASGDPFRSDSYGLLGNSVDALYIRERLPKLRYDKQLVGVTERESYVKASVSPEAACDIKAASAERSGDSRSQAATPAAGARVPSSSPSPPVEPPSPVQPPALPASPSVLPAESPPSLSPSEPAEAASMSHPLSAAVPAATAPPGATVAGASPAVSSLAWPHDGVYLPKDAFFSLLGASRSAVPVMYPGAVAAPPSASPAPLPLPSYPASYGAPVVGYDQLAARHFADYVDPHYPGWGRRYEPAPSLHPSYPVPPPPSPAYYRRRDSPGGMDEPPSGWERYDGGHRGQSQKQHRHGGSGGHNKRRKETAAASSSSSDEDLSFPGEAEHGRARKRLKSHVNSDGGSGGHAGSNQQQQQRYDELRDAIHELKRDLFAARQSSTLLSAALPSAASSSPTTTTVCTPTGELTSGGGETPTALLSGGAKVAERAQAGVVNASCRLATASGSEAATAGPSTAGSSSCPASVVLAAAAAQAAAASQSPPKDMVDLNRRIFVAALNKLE

[2] = Compound was tested for its stability in human plasma; format: ADME, organism-based
[3] = test system: Human betaherpesvirus 5; assay: Concentration required to inhibit human cytomegalovirus HCMV-AD169 in ELISA assay
[4] = test system: Vero; assay: Growth inhibition of cytomegalovirus in Vero cells; format: functional, Human betaherpesvirus 5
[5] = biological target: T1, Capsid scaffolding protein; assay: Inhibition of human cytomegalovirus protease in HCMV pNA assay.; design: species or system Human herpesvirus 5 strain AD169
[6] = Concentration of compound required to inhibit elastase
[7] = test system: Human betaherpesvirus 5; assay: Concentration required to inhibit human cytomegalovirus HCMV-AD169 in ELISA assay; remark: listed apart in the source
[8] = biological target: T2, Acetylcholinesterase (Homo sapiens, UniProt P22303); assay: Concentration of compound required to inhibit Acetylcholinesterase
[9] = biological target: T3, Prothrombin (Homo sapiens, UniProt P00734); assay: Concentration of compound required to inhibit thrombin
[10] = Clearance value in dog; format: ADME, organism-based, Canis lupus familiaris; conditions: in vivo
Outline: (§1)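 Dog pharmacokinetics after intravenous administration, with plasma clearance, volume of distribution and half-life derived from plasma drug levels.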

[11] = Steady state distribution value in dog; format: ADME, organism-based, Canis lupus familiaris; conditions: in vivo, read-out: Vdss; outline: as §1
[12] = T max in guinea pig; format: ADME, organism-based, Cavia porcellus; conditions: in vivo
[13] = Steady state distribution value in guinea pig; format: ADME, organism-based, Cavia porcellus; conditions: in vivo, read-out: Vdss
Outline: (§2)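 Guinea-pig pharmacokinetics after intravenous dosing, with plasma clearance, volume of distribution and half-life. Drug levels were also measured in brain and vitreous humor.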

[14] = T 1/2 in dog; format: ADME, organism-based, Canis lupus familiaris; conditions: in vivo; outline: as §1
[15] = Clearance value in guinea pig; format: ADME, organism-based, Cavia porcellus; conditions: in vivo; outline: as §2
[16] = Concentration required to inhibit elastase
[17] = species: Cavia porcellus; assay: AUC 0-t in guinea pig; format: ADME, organism-based, Plasma; conditions: in vivo
[18] = biological target: T3, Prothrombin; assay: Concentration required to inhibit thrombin
[19] = species: Canis familiaris; assay: AUC 0-t in dog; format: ADME, organism-based, Canis lupus familiaris, Plasma; conditions: in vivo
[20] = species: Canis familiaris; assay: AUC 0-inf in dog; format: ADME, organism-based, Canis lupus familiaris, Plasma; design: time infinity; conditions: in vivo
[21] = biological target: T2, Acetylcholinesterase; assay: Concentration required to inhibit Acetylcholinesterase
[22] = C max in dog; format: ADME, organism-based, Canis lupus familiaris; conditions: in vivo
[23] = test system: Human betaherpesvirus 5; assay: Concentration required to inhibit human cytomegalovirus HCMV-AD169 in antiviralplaque reduction assay; format: functional, organism-based
[24] = C max in guinea pig; format: ADME, organism-based, Cavia porcellus; conditions: in vivo
[25] = Bioavailability in dog; format: ADME, organism-based, Canis lupus familiaris; conditions: in vivo
Outline: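 Oral bioavailability in dog, set against intravenous administration in the same study.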

[26] = T 1/2 in guinea pig; format: ADME, organism-based, Cavia porcellus; conditions: in vivo; outline: as §2
[27] = species: Cavia porcellus; assay: AUC 0-inf in guinea pig; format: ADME, organism-based, Plasma; design: time infinity; conditions: in vivo
[28] = T max in dog; format: ADME, organism-based, Canis lupus familiaris; conditions: in vivo

T2 sequence (P22303 whole entry): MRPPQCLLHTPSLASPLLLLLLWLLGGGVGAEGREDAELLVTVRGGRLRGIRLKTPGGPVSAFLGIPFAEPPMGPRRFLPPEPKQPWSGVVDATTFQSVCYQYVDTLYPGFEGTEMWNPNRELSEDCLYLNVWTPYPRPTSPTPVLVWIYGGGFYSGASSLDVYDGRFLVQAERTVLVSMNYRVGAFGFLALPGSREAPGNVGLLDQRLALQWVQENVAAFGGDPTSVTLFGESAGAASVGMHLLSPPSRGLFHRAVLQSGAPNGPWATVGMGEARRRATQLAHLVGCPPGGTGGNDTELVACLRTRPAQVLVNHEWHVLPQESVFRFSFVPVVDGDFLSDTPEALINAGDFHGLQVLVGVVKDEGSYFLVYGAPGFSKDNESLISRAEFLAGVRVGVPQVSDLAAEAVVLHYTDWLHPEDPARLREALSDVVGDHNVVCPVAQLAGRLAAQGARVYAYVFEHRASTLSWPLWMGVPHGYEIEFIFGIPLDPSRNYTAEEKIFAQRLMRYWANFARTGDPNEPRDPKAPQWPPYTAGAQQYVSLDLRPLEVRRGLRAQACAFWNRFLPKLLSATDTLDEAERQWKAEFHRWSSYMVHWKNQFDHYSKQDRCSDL

Compound | Ki [1] [nM] | half-life [2] [h] | IC50 [3] [nM] | CCID50 [4] [µM] | IC50 [5] [nM] | further results
CC(C)c1ccc(NC(=O)N2CCC[C@H]2C(=O)N2CC[C@H]3[C@H]2[C@H](C)C(=O)N3c2nc3cccnc3s2)cc1 | 21 | 8 | 3600 | <31 | 290 | 
CC(C)c1ccc(NC(=O)N2CCC[C@H]2C(=O)N2CC[C@H]3[C@H]2[C@H](C)C(=O)N3C(=O)[C@@H]2[C@H](C)[C@@H]2C)cc1 | 16 | 6 |  | 219 | 300 | IC50 [6]: > 10000 nM; IC50 [7]: 10000 nM; IC50 [8]: > 100000 nM; IC50 [9]: > 200000 nM
CCOC(=O)c1ccc2nc(N3C(=O)[C@@H](C)[C@@H]4[C@@H]3CCN4C(=O)[C@@H]3CCCN3C(=O)Nc3ccc(C(C)C)cc3)sc2c1 | 7.4 | 9 | 5100 | >500 | 350 | 
CC(C)c1ccc(NC(=O)N2CCC[C@H]2C(=O)N2CC[C@H]3[C@H]2[C@H](C)C(=O)N3c2nc3ccc(CO)cc3s2)cc1 | 40 | > 20 | 520 | 125 | 310 | 
CC(C)c1ccc(NC(=O)N2CCC[C@H]2C(=O)N2CC[C@H]3[C@H]2[C@H](C)C(=O)N3c2nc3ccccc3s2)cc1 | 10 | > 24 |  | >500 | 180 | clearance [10]: 8 mL/min/kg; Vd [11]: 0.8 L/kg; Tmax [12]: 4.8 min; Vd [13]: 1.6 L/kg; half-life [14]: 1.5 h; clearance [15]: 60 mL/min/kg; IC50 [16]: > 10000 nM; AUC 0-t [17]: 2210 ng/mL/h; IC50 [18]: > 200000 nM; AUC 0-t [19]: 9660 ng/mL/h; AUC 0-infinity [20]: 9750 ng/mL/h; IC50 [21]: > 100000 nM; Cmax [22]: 5480 ng/mL; IC50 [23]: 5000 nM; Cmax [24]: 32000 ng/mL; bioavailability [25]: 29%; half-life [26]: 1 h; AUC 0-infinity [27]: 2230 ng/mL/h; Tmax [28]: 4.8 min
CC(C)c1ccc(NC(=O)N2CCC[C@H]2C(=O)N2CC[C@H]3[C@H]2[C@H](C)C(=O)N3C(=O)C2CC2)cc1 | 2 | 0.5 | 31000 | 274 | 200 | 
